Insulin prom act: activators of insulin promoter-driven GFP, primary screen, imaging, TRM-6 cells, eGFP reporter, cell count; activation, % at 2 µM; 0.81% of 130,000 active; plate-scaled: unstimulated 0, stimulated control 100;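 active means activation at 2 µM above a set limit, confirmed on inspection of the cell images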;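 further: share of cells whose green reporter signal exceeds an intensity cutoff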
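Test system: human fetal islet-derived TRM-6 cells with tamoxifen-inducible insulin promoter–eGFP reporter; schedule: overnight tamoxifen, then two-day compound incubation at 37 °C; measured by: high-content imaging of fixed cells with Hoechst nuclear stain; evaluation: percent cells above green-intensity threshold, converted to percent activation versus plate controls; control set: stimulated and unstimulated wells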
* = called active by the depositor. Many of the other results were omitted from the sample, so hits are more common in it than they were.

SMILES	Insulin prom act
CC1(C(=O)NC(=S)N(CCC#N)Cc2cccnc2)CC1(Cl)Cl (centres undefined)	-3.7
C[n+]1cc[nH]c1SCC(=O)c1ccccc1	-7.0
CCOc1ccc(CC(=O)Nc2ccc(-c3ccc4nnc(C)n4n3)cc2)cc1	5.6
Cc1nn(CC(O)Cn2cnc3c2c(=O)n(C)c(=O)n3C)c(C)c1Br (centres undefined)	-24.4
CCOC(=O)c1c(NC(=O)c2ccc(Cl)cc2)csc1C	-9.7
O=C(CCSc1nnc(-c2ccco2)o1)Nc1ccc(F)cc1	-72.7
Cc1cc(C)c(S(C)(=O)=O)c(NN)n1	-9.1
S=C(NCCc1ccccc1)NCc1cccs1	-8.1
COc1ccc(-c2c(C)nn(-c3ccccc3)c2N)cc1	0.0
CCc1cccc2cc3c(N)c(C(=O)Nc4ccc(S(=O)(=O)N5CCCC5)cc4)sc3nc12	203.0*
Cc1cc(SCC(=O)N(C)C2CCS(=O)(=O)C2)nc2c(C)cccc12 (centres undefined)	-4.8
Cc1ccc(SC(C)C(=O)NCC(C)C)cc1 (centres undefined)	518.8*
Cc1ccc2n(n1)c(=O)c(Cc1ccccc1)c([O-])[n+]2-c1ccccc1	2.6
COCCNC(=O)CN(C(=O)c1ccc(N2CCCC2)nc1)c1ccccc1	772.7*
O=C(CC1CCCCC1)N1CCCC(c2nc(-c3ccc(S(=O)(=O)N4CCCC4)cc3)no2)C1 (centres undefined)	9.1
COc1cccc(N2CCN(C(=O)CCCCCNc3nc(=S)[nH]c4ccccc34)CC2)c1	5.6
Cc1ncc([N+](=O)[O-])n1Cc1ccc(Br)cc1	0.0
CC(/C=C/c1ccccc1)=N\NC(=O)CNC(=O)c1ccccc1Cl	-9.4
Cc1cccc(C)c1NC(=S)N=Nc1c(O)n(C)c2ccc(S(=O)(=O)N3CCOCC3)cc12	514.3*
COc1cc(/C=N/Nc2snc(SC)c2C#N)ccc1O	2.3
Cc1cccc(Nc2ccccc2C(=O)O)c1C	4.5
CC(=O)/C(=C/c1ccc(N(C)C)cc1)C(=O)c1ccccc1	6.5
O=c1c2ccccc2nc2ccc(NCc3cccs3)nn12	-7.1
O=C(CSc1nc2ccccc2s1)Nc1nccs1	-2.8
CCOc1cccc(OCCOc2ccccc2[N+](=O)[O-])c1	24.7
SMILES	Insulin prom act
COc1cccc(C(C(=O)NC2CCCC2)N(Cc2ccccc2OC)C(=O)c2ccco2)c1 (centres undefined)	214.3
Cn1c(NCc2c(O)ccc3ccccc23)nc2ccccc21	-6.9
CCNC(=O)c1ccc2c(c1)C1C3CCC(C3)C1C(c1ccccc1)N2 (centres undefined)	7.7
O=C(CCc1ccc(S(=O)(=O)NCCc2ccccc2)cc1)N1CCN(Cc2ccc3c(c2)OCO3)CC1	-5.7
COc1ccccc1NS(=O)(=O)c1ccc(N/N=C/c2c(C)nn(-c3ccccc3)c2N2CCCC2)c([N+](=O)[O-])c1	-3.9
CNC(=O)CSc1nc(-c2ccccc2)c(-c2ccccc2)[nH]1	0.0
CC(C)CN1C(=O)/C(=C(/C#N)C(=O)NC2CCCCC2)c2ccccc21	8.3
Cc1ccc(S(=O)(=O)N2CCOCC2)cc1C(=O)Nc1c(C)n(C)n(-c2ccccc2)c1=O	8.3
COc1ccc(-c2noc(CCC(=O)N3CCC(C)CC3)n2)cc1	113.3
COc1ccc(S(=O)(=O)N2CCCC(C(=O)Nc3cccnc3)C2)cc1Cl (centres undefined)	-7.7
Cc1nn2c3c(cnc2c1-c1ccccc1)C(=O)CC(c1ccco1)C3 (centres undefined)	136.4*
CCOc1cc(/C=C(/C#N)c2ccc(F)cc2)ccc1OCc1ccc(C(=O)O)o1	226.1
COCCCNC(=O)CN1C(=O)c2ccccc2C1=O	0.0
CCOC(=O)N1CCN(CCC(=O)Nc2cc([N+](=O)[O-])ccc2OC)CC1	330.8*
Cc1ccc(C(=O)N(Cc2ccccc2)C(C)(C)C)cc1C	-6.7
COc1ccc(S(=O)(=O)Nc2cc3c4c(oc3c3ccccc23)CC(C)(C)CC4=O)cc1	86.8*
CN1CCN(C(=O)CN(Cc2ccc(Cl)cc2)S(C)(=O)=O)CC1	578.6*
Cc1noc(C)c1C(=O)Nc1sc(C)c(C)c1C#N	7.1
Nc1ccc2c3c(cccc13)CC2	377.4*
COc1ccc(/C=N/NC(=O)c2ccncc2)cc1Cn1nc([N+](=O)[O-])c(Br)c1C	393.8*
Cc1cc(C)nc(SCC(=O)n2c3c(c4ccccc42)CCCC3)n1	-7.7
O=S(=O)(c1ccc(Cl)c(NC(=S)Nc2cccc(O)c2)c1)N1CCOCC1	0.0
CCCOc1ccc(C(=O)NCC(C)(C)N2CCOCC2)cc1	0.0
COc1ccc(NC2CC(=O)N(c3cccc(C)c3)C2=O)cc1 (centres undefined)	600.0*
COc1ccc(/C=N/NS(=O)(=O)c2ccccc2)cc1OS(=O)(=O)c1ccc(C)cc1	-6.7
SMILES	Insulin prom act
CCN1C(=O)CC2(C[N+]3(C)CCC2CC3)C1=O (centres undefined)	6.7
O=C(c1cccc(N2C(=O)C3CC=CCC3C2=O)c1)N1CCCc2ccccc21 (centres undefined)	8.3
CN(C)S(=O)(=O)c1cccc(NC(=S)NC(=O)C2CCCCC2)c1	-7.7
O=C1C(Cl)=C(Nc2ccc(F)cc2)C(=O)N1CCc1ccccc1	171.0
COCc1cc(C)nc(SCC[N+](C)(C)CC(=O)c2ccccc2)c1C#N	7.1
CCN(CC(=O)NCc1cccs1)S(=O)(=O)c1ccc(C(C)C)cc1	5.7
CC1=C(C(=O)OCC2CCCO2)C(c2ccc(Cl)cc2)NC(=O)N1 (centres undefined)	-9.1
COP(C)(=O)c1c(C)nn(-c2ccccc2)c1C (centres undefined)	83.6*
Cc1ccc(C)c(SCC(=O)Nc2cccnc2Cl)c1	9.1
CC(=O)N1N=C(C)CC1c1ccc(O)cc1 (centres undefined)	0.0
O=[N+]([O-])c1ccc(Oc2cccc(F)c2)c2ccncc12	0.0
COc1cc(N2CN=c3s/c(=C\c4ccccn4)c(=O)n3C2)cc(OC)c1OC	3.8
Cc1ccccc1CN(c1ccc(C(=O)Nc2ccccc2C(=O)NCc2ccco2)cc1)S(C)(=O)=O	-7.1
CCc1ccc(-n2c(C)cc(/C=N/NC(=O)OC)c2C)cc1	-7.9
Cc1ccc(/C=C/C(=O)Nc2cc(=O)n(C)c(=O)n2C)o1	9.4
CN(C)S(=O)(=O)c1cccc(NC(=O)Cn2cc(C(F)(F)F)cc(Cl)c2=O)c1	6.7
Cc1cccc(C(=O)NC(=S)N2CCc3ccccc3C2)c1	7.1
COc1ccc(S(=O)(=O)n2nc(C)cc2C)c(C)c1C	-7.1
CCOC(=O)N1CCN(C(=S)Nc2cc(OC)c(OC)cc2C(=O)OC)CC1	8.3
O=C(Nc1ccccc1)/C(=C1\CCCN1)[N+](=O)[O-]	-9.5
Cc1ccnc(SCC(=O)O)n1	-3.2
CC(C)(C)C(=O)Nc1nc(C2CCCN2S(=O)(=O)c2ccc(Cl)cc2)cs1 (centres undefined)	-3.1
COc1ccc(C2=[N+](C)CCn3cccc32)c(OC)c1	8.3
O=C(/C=C/c1ccccc1[N+](=O)[O-])N1CCCCC1	-2.7
CN(C)S(=O)(=O)c1cccc(NC(=S)N(CCC#N)Cc2cccnc2)c1	453.3*
Clc1ccc(OCc2nnc(SCc3nc4ccccc4[nH]3)n2Cc2ccco2)cc1	128.6*
CCOc1ccc(S(=O)(=O)NCC(=O)N(C)Cc2cccnc2)cc1	78.6*
CCc1nnc(NC(=O)c2ccc3c(c2)C(=O)N(C(C)(C)C)C3=O)s1	-5.4
CC1CCC/C(=N\NC(=O)c2ccncc2)C1 (centres undefined)	6.7

Screening data deposited in PubChem BioAssay by Columbia University Molecular Screening Center.
